Screening results from PubChem BioAssay.
An excerpt weighted towards active compounds, which were near 1.8% of everything screened.
Rev-erbA mod: modulators of human Rev-erb alpha DNA binding | P20393 | Rev-erbα–FITC-DNA binding, fluorescence polarization, 90 min | activity, % at 10 µM | 370,000 tested, 0.79% active | AID 1259318;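 active = activity above about 14%, limit read from the data; passing the limit was not always enough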;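 also: 0% = DMSO wells with 35 nM protein and 100% = DMSO wells with 750 nM protein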
GalR3 antagonist: blocks the human galanin receptor 3; 360,000 tested, 0.44% active; O60755; inhibition, % at 3 µM; AID 651719; HEK293 GalR3-CNG cAMP membrane potential fluorescence; galR3 body fused to GalR1 C-terminus;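 active = inhibition above the screen-wide average plus 3 SD, cut at about 13% in these data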;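 also: forskolin and galanin both at EC90 stimulate the cells; cAMP rise reported by CNG channel membrane potential dye signal; 0% = forskolin plus galanin with DMSO and 100% = forskolin alone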
Target sequence (O60755 1-299 limits assumed): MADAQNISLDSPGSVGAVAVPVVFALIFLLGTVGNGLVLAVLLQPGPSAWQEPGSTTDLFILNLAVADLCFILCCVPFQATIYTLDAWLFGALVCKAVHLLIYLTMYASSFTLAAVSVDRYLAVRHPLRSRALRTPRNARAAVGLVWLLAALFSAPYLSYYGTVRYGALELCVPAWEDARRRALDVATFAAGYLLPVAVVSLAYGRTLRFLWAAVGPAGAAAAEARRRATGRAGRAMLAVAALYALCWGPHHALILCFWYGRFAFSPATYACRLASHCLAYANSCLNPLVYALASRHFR
NR2E3 ag-1: activates human NR2E3 receptor; CHO-S Gal4-NCOR/VP16-NR2E3 two-hybrid, luciferase; Q9Y5X4; 360,000 tested, 0.35% active; AID 602229; inhibition of corepressor binding, % at 3.98 µM;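 active = inhibition above the mean of all tested compounds plus 3 SD, cut at about 70% in these data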;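 also: 0% = DMSO with NR2E3 transfected cells and 100% = cells lacking NR2E3 construct; higher means lower luciferase signal from less NR2E3 corepressor binding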
Target sequence (Q9Y5X4 whole entry, looked up, the tested form may be a part): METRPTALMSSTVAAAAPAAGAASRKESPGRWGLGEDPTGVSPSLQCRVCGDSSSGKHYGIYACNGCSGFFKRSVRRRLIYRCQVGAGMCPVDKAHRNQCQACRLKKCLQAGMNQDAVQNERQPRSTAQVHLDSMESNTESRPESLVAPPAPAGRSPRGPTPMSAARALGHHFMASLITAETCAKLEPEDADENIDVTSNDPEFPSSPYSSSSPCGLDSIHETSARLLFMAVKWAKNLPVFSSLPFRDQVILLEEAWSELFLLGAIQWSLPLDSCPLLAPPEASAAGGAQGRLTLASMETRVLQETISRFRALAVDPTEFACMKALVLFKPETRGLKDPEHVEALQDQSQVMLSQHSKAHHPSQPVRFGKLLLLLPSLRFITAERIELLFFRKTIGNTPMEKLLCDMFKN
NR2E3 ag-2: NR2E3 (human) agonism | Q9Y5X4 | GST-NR2E3/biotin-RetCOR TR-FRET, 1536-well | inhibition of corepressor binding, % at 4.78 µM | 320,000 tested, 0.12% active | AID 2300;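 active = percent inhibition above the cutoff of mean plus 3 SD of all tested compounds, set per screening campaign, cut at about 20% in these data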;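 also: 0% = DMSO wells and 100% = biotin wells as full block of FRET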
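system = GST-tagged NR2E3 plus biotinylated RetCOR corepressor | input = 1.35 nM GST-NR2E3 | also added = 7 nM biotin-RetCOR | schedule = 5 h incubation at 4 °C | measured by = TR-FRET with europium anti-GST and streptavidin-D2, 340 nm excitation | read-out = percent loss of FRET ratio relative to control wells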
PG9 Ab binder: binds the HIV-1 gp120 antibody PG9; TR-FRET gp120-PG9 antibody binding; inhibition, % at 6.7 µM; 360,000 tested, 0.43% active; AID 624416; in the data active = inhibition above about 8.5%
NR2E3 ag conf: NR2E3 agonism confirmed in two-hybrid assay. shares compounds with NR2E3 ag-1. CHO-S mammalian two-hybrid NR2E3-NCOR, luciferase luminescence. inhibition, % at 3.98 µM. 2,300 tested, 51% active;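 active = average inhibition above a cutoff equal to the mean inhibition of all tested compounds plus one SD, cut at about 70% in these data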;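 also: 0% = DMSO in NR2E3 cells and 100% = DMSO in cells lacking NR2E3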
VP16 counter: counter-screen for NR2E3 agonists: GAL4-VP16 reporter inhibitors. shares compounds with NR2E3 ag-1. inhibition, % at 3.98 µM. AID 624379. CHO-S GAL4-VP16 luciferase reporter, luminescence. 2,300 tested, 29% active;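 active = mean inhibition above a cutoff equal to the average over all tested compounds plus one standard deviation, cut at about 70% in these data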;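 also: luciferase from a UAS reporter driven by GAL4-VP16 transactivation; 0% = DMSO with VP16-transfected cells and 100% = DMSO with cells lacking VP16; higher means less reporter light so more repression of VP16 activity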
PG9 binder conf: confirmation of small molecules binding HIV-1 gp120 antibody PG9; shares compounds with PG9 Ab binder; TR-FRET PG9 antibody binding, biochemical; 1,500 tested, 90% active; inhibition, % at 6.7 µM; in the data active = inhibition above about 9%
PGV04 Ab binding: counter-screen for PG9 binders: binding control antibody PGV04. shares compounds with PG9 Ab binder. TR-FRET PGV04 antibody-gp120 binding, biochemical. inhibition, % at 6.7 µM. 1,500 tested, 95% active. AID 651604; in the data active = inhibition above about 9.5%
GalR3 antag conf: confirmation of human galanin receptor 3 antagonists; shares compounds with GalR3 antagonist; HEK293 GalR3 CNG cAMP biosensor, membrane potential fluorescence; galR3 fused to GalR1 carboxy tail; challenged with forskolin and galanin at EC90; inhibition, % at 3 µM; 1,600 tested, 59% active; AID 652245;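 active = inhibition above the primary screen's cutoff, the mean inhibition of all screened compounds plus 3 SD, cut at about 13% in these data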;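 also: 0% = forskolin plus galanin and 100% = forskolin alone with DMSO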
CNG parental: parental cell agonism counter-screen for GalR3 antagonists | 1,600 tested, 10% active | HEK293-CNG parental cells, cAMP membrane potential fluorescence; normalised: DMSO wells 0%, forskolin wells 100% | activation, % at 3 µM | shares compounds with GalR3 antagonist; in the data active = activation above about 1.3%
NR1D1 mod conf: confirmation of modulators of human Rev-erb alpha DNA binding; shares compounds with Rev-erbA mod; Rev-erb alpha FITC-DNA binding, fluorescence polarization, 90 min; activation, % at 25 µM; 3,000 tested, 61% active; AID 1259319;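 active = activation at or above a set limit, or at least 3 SD above the negative control mean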;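 also: 0% = 35 nM protein with DMSO and 100% = 750 nM protein high control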
RORg DNA counter: affects RORgamma DNA binding in a Rev-erb alpha counter-screen; shares compounds with Rev-erbA mod; purified RORgamma protein-FITC-DNA binding, fluorescence polarization; IC50, µM; 910 tested, 8% active; AID 1259320;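 active = Compounds whose fitted half-maximal concentration for disrupting protein-DNA binding is below 10 micromolar; the record names Rev-erb in its text, so the target is in doubt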
Starred values were filed as active, the others as inactive.

How did CN1CC(=O)N2[C@@H](C[C@]3(c4c[nH]c5ccccc45)c4ccccc4N(S(=O)(=O)c4ccccc4)[C@H]23)C1=O do in these assays?
Rev-erbA mod: 1

What do the screens show for `Cc1cccc(NC(=O)CCc2nc3sc4c(c3c(=O)[nH]2)CCCC4)n1`?
Rev-erbA mod: -9; GalR3 antagonist: -3; NR2E3 ag-1: 14; NR2E3 ag-2: -5; PG9 Ab binder: 1

Results for Cn1c(=O)c(Sc2ccccc2)c(O)c2ccccc21 ?
Rev-erbA mod: 5; GalR3 antagonist: 1; NR2E3 ag-1: -30; NR2E3 ag-2: 3; PG9 Ab binder: 0

What do the screens show for `CC(C)C(NC(=O)Cc1ccccc1)C(=O)N1CCN(c2cccc(Cl)c2)CC1` (centres undefined)?
Rev-erbA mod: -2; GalR3 antagonist: 44*; NR2E3 ag-1: 63; NR2E3 ag-2: 0; PG9 Ab binder: 1; NR2E3 ag conf: 65; VP16 counter: 42; GalR3 antag conf: 0; CNG parental: 0

How did CCN(C[C@@H]1[C@@H](c2ccccc2)[C@H](CO)N1S(C)(=O)=O)C(=O)C1CCC1 do in these assays?
Rev-erbA mod: -5

What do the screens show for `CCn1c2ccccc2c2cc(NC(=O)CSc3nnnn3-c3ccccc3)ccc21`?
Rev-erbA mod: 39*; GalR3 antagonist: -3; NR2E3 ag-1: 70; NR2E3 ag-2: 1; PG9 Ab binder: 10*; NR2E3 ag conf: 54; VP16 counter: 21; PG9 binder conf: 9.2*; PGV04 Ab binding: 18*; NR1D1 mod conf: 24*

How did Cc1ccc(-c2nc(NC(=O)CSc3nnnn3-c3ccccc3)ns2)cc1 do in these assays?
Rev-erbA mod: 18*; GalR3 antagonist: -1; NR2E3 ag-1: 73*; NR2E3 ag-2: 4; PG9 Ab binder: 13*; NR2E3 ag conf: 100*; VP16 counter: 29; PG9 binder conf: 4; PGV04 Ab binding: 6; NR1D1 mod conf: 10

Results for COc1cccc(CN(C)C(=O)c2cc(COc3ccc4ncccc4c3)on2)c1 ?
Rev-erbA mod: -3; GalR3 antagonist: 88*; NR2E3 ag-1: 79*; NR2E3 ag-2: 1; PG9 Ab binder: 0; NR2E3 ag conf: 97*; VP16 counter: 88*; GalR3 antag conf: 99*; CNG parental: 0

What do the screens show for `CC1CCC2C(=O)N(c3ccc(Cc4ccncc4)cc3)C(=O)C2C1` (centres undefined)?
Rev-erbA mod: -5; GalR3 antagonist: 91*; NR2E3 ag-1: 49; NR2E3 ag-2: -2; PG9 Ab binder: 1; NR2E3 ag conf: 77*; VP16 counter: 64; GalR3 antag conf: 109*; CNG parental: -1

How did COc1cccc(-c2nnc(SCC(=O)Nc3cccc4ccccc34)n2Cc2ccco2)c1 do in these assays?
Rev-erbA mod: 2

How did COc1ccc2[nH]c(=O)c(CNc3cc(C)ccc3C)cc2c1 do in these assays?
Rev-erbA mod: 3; GalR3 antagonist: 2; NR2E3 ag-1: -19; NR2E3 ag-2: -2; PG9 Ab binder: 0

What do the screens show for `COc1ccc(S[C@]2(C(=O)N3CCN(c4ncccn4)CC3)CC(=O)N(c3ccc(OC)cc3)[C@@H]2c2ccc(OC)cc2)cc1`?
Rev-erbA mod: 3

Results for Cc1[nH]c(=O)[nH]c(=O)c1/C=N/NC(=O)[C@H](C)NC(=O)OC(C)(C)C ?
Rev-erbA mod: 0; NR2E3 ag-1: -26; NR2E3 ag-2: 1; PG9 Ab binder: -1; GalR3 antag conf: 1; CNG parental: 0

How did O=C(Nc1ccc2c(c1)OCCO2)NC1(C(F)(F)F)Oc2ccccc2O1 do in these assays?
Rev-erbA mod: -6; GalR3 antagonist: -2; NR2E3 ag-1: 58; NR2E3 ag-2: -1; PG9 Ab binder: 0; NR2E3 ag conf: 10; VP16 counter: -35

What do the screens show for `CC1(C)CC(=O)c2c(noc2-c2ccccc2)C1`?
Rev-erbA mod: 0; GalR3 antagonist: -2; NR2E3 ag-1: 2; NR2E3 ag-2: 3; PG9 Ab binder: 0

How did CCN1/C(=C/c2ccc3cc(C)ccc3[n+]2CC)Sc2cc(C)ccc21 do in these assays?
Rev-erbA mod: 29*; GalR3 antagonist: 50*; NR2E3 ag-1: 90*; PG9 Ab binder: -6; NR2E3 ag conf: 100*; VP16 counter: 85*; GalR3 antag conf: 62*; CNG parental: 6.2*; NR1D1 mod conf: 51*; RORg DNA counter: >40

What do the screens show for `O=C1C=C(O)c2cccc(O)c2C1=O`?
Rev-erbA mod: -2; GalR3 antagonist: -7; NR2E3 ag-1: -4; NR2E3 ag-2: -6; PG9 Ab binder: -4

Results for COc1cc(OC)c(C(=O)OCC(=O)c2ccc3c(c2)NC(=O)CO3)cc1OC ?
Rev-erbA mod: -4; GalR3 antagonist: 1; NR2E3 ag-1: 7; PG9 Ab binder: 1

What do the screens show for `CCC1(O)C(=O)OCc2c1cc1n(c2=O)Cc2cc3cc(O)ccc3nc2-1` (centres undefined)?
Rev-erbA mod: 0; GalR3 antagonist: -4; NR2E3 ag-1: 63; PG9 Ab binder: 19*; NR2E3 ag conf: 90*; VP16 counter: 27; PG9 binder conf: 16*; PGV04 Ab binding: 31*

What do the screens show for `N#C/C(=C\c1c[nH]c2ccccc12)C(N)=O`?
Rev-erbA mod: 7; GalR3 antagonist: -11; NR2E3 ag-1: -25; NR2E3 ag-2: 0; PG9 Ab binder: 0

What do the screens show for `COc1ccc(CNC(=O)c2sc(=O)n(Cc3ccc(-c4ccccc4)cc3)c2C)cc1OC`?
Rev-erbA mod: -8; GalR3 antagonist: 26*; NR2E3 ag-1: 60; PG9 Ab binder: -1; NR2E3 ag conf: 72*; VP16 counter: 61; GalR3 antag conf: 16*; CNG parental: -1
